Experimental data: ChEMBL document CHEMBL1156120, “18F stilbenes and styrylpyridines for PET imaging of A beta plaques in Alzheimer's disease: a miniperspective” (J Med Chem, 2010)

Target: Amyloid-beta precursor protein (Homo sapiens, UniProt P05067)
Sequence (P05067 whole entry): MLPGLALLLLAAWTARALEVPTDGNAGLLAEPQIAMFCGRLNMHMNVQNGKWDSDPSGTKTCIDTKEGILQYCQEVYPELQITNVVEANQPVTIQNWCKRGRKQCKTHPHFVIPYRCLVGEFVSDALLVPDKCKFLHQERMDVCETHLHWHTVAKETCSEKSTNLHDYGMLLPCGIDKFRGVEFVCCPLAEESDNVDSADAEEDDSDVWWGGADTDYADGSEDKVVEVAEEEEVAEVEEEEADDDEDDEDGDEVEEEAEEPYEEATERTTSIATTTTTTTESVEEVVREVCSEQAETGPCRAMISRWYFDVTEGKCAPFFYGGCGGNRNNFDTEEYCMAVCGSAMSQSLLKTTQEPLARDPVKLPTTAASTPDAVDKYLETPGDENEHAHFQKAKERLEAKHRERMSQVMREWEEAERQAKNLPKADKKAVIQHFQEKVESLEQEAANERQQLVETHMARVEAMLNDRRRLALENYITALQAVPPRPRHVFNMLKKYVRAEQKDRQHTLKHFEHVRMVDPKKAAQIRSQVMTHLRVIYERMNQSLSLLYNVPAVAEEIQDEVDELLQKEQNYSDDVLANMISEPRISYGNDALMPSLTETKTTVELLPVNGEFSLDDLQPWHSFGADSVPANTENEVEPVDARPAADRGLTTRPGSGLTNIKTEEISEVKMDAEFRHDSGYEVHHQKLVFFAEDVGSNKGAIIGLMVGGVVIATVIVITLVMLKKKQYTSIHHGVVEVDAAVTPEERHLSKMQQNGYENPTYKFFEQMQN
Test: Binding affinity to Beta amyloid aggregates in Alzheimer's disease patient brain by competitive binding assay
Settings: not given
In short: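 Competition binding against ¹⁸F-AV-45 (0.04–0.06 nM, diluted in PBS) in postmortem AD brain homogenate (20–25 µg per assay). Competitors were serially diluted 10⁻⁵–10⁻¹⁰ M in PBS with 0.1% bovine serum albumin, in a final volume of 0.5 mL. Inhibition constant (Ki) derived from displacement.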
CC(=C(C#N)C#N)c1ccc2cc(N(C)CCF)ccc2c1 gave a Ki of 172 nM. CNc1ccc(/C=C/c2ccc(OCC(CO)CF)cc2)cc1 (centres undefined) showed a Ki of 5 nM. COc1ccc(/C=C/c2cccc(I)c2)cc1 showed a Ki of 22 nM. Molecule CN(C)c1ccc(/C=C/c2ccccc2I)cc1 has a Ki of 7.7 nM. CN(C)c1ccc(/C=C/c2nc3ccccc3s2)cc1 gave a Ki of 2.3 nM. Molecule CNc1ccc(/C=C/c2ccc(OCCOCCOCCOCCOCCOCCOCCOCCOCCOCCF)cc2)cc1 has a Ki of 12.2 nM. Molecule CNc1ccc(/C=C/c2ccc(OCCOCCOCCOCCOCCOCCOCCOCCF)cc2)cc1 has a Ki of 9 nM. In the case of CNc1ccc(/C=C/c2ccc(OCCOCCOCCOCCOCCOCCOCCF)cc2)cc1, the Ki is reported as 8.2 nM. Molecule Oc1ccc(/C=C/c2cccc(I)c2)cc1 has a Ki of 32 nM. CN(C)c1ccc(/C=C/c2cccc(I)c2)cc1 gave a Ki of 4.5 nM. For CNc1ccc(-c2nc3ccc(O)cc3s2)cn1, the Ki was 1.7 nM. In the case of CN(C)c1ccc(/C=C/c2ccc(I)cc2)cc1, the Ki is reported as 2 nM. Molecule CNc1ccc(/C=C/c2ccc(OCCOCCOCCOCCOCCOCCF)cc2)cc1 has a Ki of 7.5 nM. In the case of CNc1ccc(/C=C/c2ccc(OCCOCCOCCOCCOCCOCCOCCOCCOCCF)cc2)cc1, the Ki is reported as 18.5 nM. In the case of CN(C)c1ccc(/C=C/c2ccc(F)cc2)cc1, the Ki is reported as 22 nM. In the case of O=C(O)c1cc(/N=N/c2ccc(-c3ccc(/N=N/c4ccc(O)c(C(=O)O)c4)cc3)cc2)ccc1O [CHRYSAMINE G], the Ki is reported as > 1000 nM. CNc1ccc(/C=C/c2ccc(OCCOCCOCC[18F])nc2)cc1 [FLORBETAPIR F 18] showed a Ki of 2.87 nM. CNc1ccc(-c2nc3ccc(O)cc3s2)cc1F [FLUTEMETAMOL] showed a Ki of 0.74 nM.

Test system: not listed separately
Test: Partition coefficient, log P at pH 7.4
Format: physicochemical
Settings: octanol/water
CNc1ccc(/C=C/c2ccc(OCC(CO)C[18F])cc2)cc1 (centres undefined) showed a logD of 2.95.
